Results pooled from the literature.
Observed: DPPH scavenging

| Structure (SMILES) | technique | time | setting | IC50 |
| --- | --- | --- | --- | --- |
| CCCCCCCCCCC1NCCc2cc(O)c(O)cc21 (centres unmarked) | absorbance | 30 min | dark | 60.7 µM |
| CCOC(=O)C1=C(CCl)NC(=O)NC1c1ccccc1 (centres unmarked) |  |  |  | 207 µM |
| O=c1c(O)c(-c2ccc(O)c(O)c2)oc2cc(O)cc(O)c12 |  |  |  | 18.6 µM |
| CCOC(=O)C1=C(CCl)NC(=O)NC1c1cccc(Cl)c1 (centres unmarked) |  |  |  | 104 µM |
| O=C(O[C@@H]1COC(=O)c2cc(O)c(O)c(O)c2-c2c(cc(O)c(O)c2O)C(=O)O[C@H]1[C@@H]1OC(=O)c2cc(O)c(O)c(O)c2-c2c(O)c(O)c(O)c3c2C(=O)O[C@H]1[C@@H]3O)c1cc(O)c(O)c(O)c1 | absorbance |  |  | 5.37 µg/mL |
| CCOC(=O)C1=C(CCl)NC(=O)NC1c1cccc(OC)c1 (centres unmarked) |  |  |  | 86.7 µM |
| CCCCCCCCCCCCCCCCCCc1ccc(O)cc1 |  |  |  | 204 µM |
| O=C1O[C@H]([C@@H](O)CO)C(O)=C1O |  |  |  | 9.1 µg/mL |
| CCOC(=O)C1=C(CCl)NC(=O)NC1c1cccc(F)c1 (centres unmarked) |  |  |  | 179 µM |
| O=C1O[C@H]([C@@H](O)CO)C(O)=C1O | absorbance | 30 min | dark | 30.8 µM |
| Cc1ccc(NC(=O)CSc2nc3ccccc3cc2C=Nn2c(S)nnc2-c2ccccc2)cc1 |  |  |  | 120 µM |
| C=C(C)[C@@H]1CC[C@]2(C)CC[C@]3(C)[C@H](CC[C@@H]4[C@@]5(C)CC[C@H](O)C(C)(C)[C@@H]5CC[C@]43C)[C@@H]12 | absorbance |  |  | 18.6 µg/mL |
| CCCCCCCCCCCCCCCC1NCCc2cc(O)c(O)cc21 (centres unmarked) | absorbance | 30 min | dark | 37.3 µM |
| Cc1ccccc1NC(=O)CSc1nc2ccccc2cc1C=Nn1c(S)nnc1-c1ccccc1 |  |  |  | 131 µM |
| CCCCCC1NCCc2cc(O)c(O)cc21 (centres unmarked) | absorbance | 30 min | dark | 63 µM |
| O=C1O[C@H]([C@@H](O)CO)C(O)=C1O | absorbance | 30 min |  | 90.1 µM |
| COc1cc(C2NCCc3cc(O)c(O)cc32)cc(OC)c1O (centres unmarked) | absorbance | 30 min | dark | 11.2 µM |
| CCOC(=O)C1=C(CSC2=NCCS2)NC(=O)NC1c1ccc(OC)cc1 (centres unmarked) |  |  |  | 139 µM |
| COc1cccc(C2NCCc3cc(O)c(O)cc32)c1O (centres unmarked) | absorbance | 30 min | dark | 6.49 µM |
| CCOC(=O)C1=C(CSC2=NCCS2)NC(=O)NC1c1ccc(F)cc1F (centres unmarked) |  |  |  | 137 µM |
